# Rad51 HR inh = blocks human Rad51 in homologous recombination | hit rate 0.085% among 200,000 | Q06609 | inhibition, % at 10 µM | hRad51 DNA strand exchange, fluorescence dequenching | AID 1385;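 active = inhibition above 40% at the single screening dose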
#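 System: human Rad51 nucleoprotein filaments preassembled on unlabelled ssDNA. Reagent: labelled 47-mer dsDNA for strand exchange. Schedule: 30-min compound preincubation and 15-min exchange, both room temperature. Measured by: FRET fluorescence dequenching, excitation 485 nm, emission 520 nm. Read-out: Fluorescence-based percent inhibition, control- and blank-normalised. Benchmarks: plate controls and plate blanks.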
# Autophagy mod = modulators of autophagy | MEF GFP-LC3 puncta imaging; test concentration mostly 10 µM | calls only at 10 µM (by protocol) | hit rate 0.98% among 190,000 | AID 463193;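 active = percentage of spot-positive cells more than 3 SD above its plate mean, without a fluorescence outlier flag or 80% toxicity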
# SKKanGAS inh = SKKanGAS growth inhibition; S. pyogenes SKKanGAS, kanamycin growth, BacTiter-Glo, 6 h; inhibition, % at 7.5 µM; hit rate 1.3% among 300,000;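 active = mean replicate score, as percent of positive control median, at least 50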;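 note: strain carries kanamycin resistance gene driven by streptokinase promoter and grows in 40 µg/ml kanamycin; loss of luminescence reflects streptokinase promoter inhibition or plain growth inhibition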
# KCC2 mod = KCC2 (human) Cl- transport modulation; KCC2 cells, thallium flux FluoZin-2 fluorescence; B-score of Tl+ flux slope (higher = more flux/activation; lower = inhibition) at 10 µM; hit rate 2.2% among 190,000; AID 1456;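 active = thallium flux slope and its plate-corrected score both differing from the plate sample mean at a set confidence after two filtering rounds, in either direction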;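 note: slope of fluorescence scaled to starting intensity during 10 to 20 s after thallium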
# Target sequence (Q9H2X9 whole entry, looked up): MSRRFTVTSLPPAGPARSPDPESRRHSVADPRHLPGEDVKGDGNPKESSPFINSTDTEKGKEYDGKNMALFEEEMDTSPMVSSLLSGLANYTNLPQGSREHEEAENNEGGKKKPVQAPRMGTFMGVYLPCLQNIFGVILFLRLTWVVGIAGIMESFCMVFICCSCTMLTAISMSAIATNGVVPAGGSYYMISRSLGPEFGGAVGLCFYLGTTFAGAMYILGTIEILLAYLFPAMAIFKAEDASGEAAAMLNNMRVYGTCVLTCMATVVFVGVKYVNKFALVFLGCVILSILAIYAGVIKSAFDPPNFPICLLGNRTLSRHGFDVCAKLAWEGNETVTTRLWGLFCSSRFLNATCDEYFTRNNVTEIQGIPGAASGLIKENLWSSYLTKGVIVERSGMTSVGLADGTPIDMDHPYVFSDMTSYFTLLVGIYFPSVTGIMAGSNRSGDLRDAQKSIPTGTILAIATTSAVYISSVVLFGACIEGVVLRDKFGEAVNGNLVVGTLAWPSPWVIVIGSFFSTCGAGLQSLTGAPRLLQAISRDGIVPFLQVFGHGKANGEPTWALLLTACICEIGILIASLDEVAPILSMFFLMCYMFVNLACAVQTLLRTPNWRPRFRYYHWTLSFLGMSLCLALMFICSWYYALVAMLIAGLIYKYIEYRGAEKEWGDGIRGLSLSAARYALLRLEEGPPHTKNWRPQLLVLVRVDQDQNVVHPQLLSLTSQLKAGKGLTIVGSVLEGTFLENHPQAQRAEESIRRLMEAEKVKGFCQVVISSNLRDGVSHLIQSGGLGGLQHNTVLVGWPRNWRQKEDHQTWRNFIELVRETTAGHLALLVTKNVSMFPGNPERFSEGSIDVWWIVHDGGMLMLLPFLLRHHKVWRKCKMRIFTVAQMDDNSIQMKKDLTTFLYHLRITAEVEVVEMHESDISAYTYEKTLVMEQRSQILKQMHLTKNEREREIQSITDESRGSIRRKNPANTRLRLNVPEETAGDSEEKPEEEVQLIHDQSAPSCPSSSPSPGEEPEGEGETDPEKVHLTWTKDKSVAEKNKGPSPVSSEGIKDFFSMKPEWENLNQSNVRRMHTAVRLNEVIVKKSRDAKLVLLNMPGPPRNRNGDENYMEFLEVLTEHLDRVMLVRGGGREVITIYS
# WT yeast gro inh = growth inhibition of WT yeast, mitochondrial fusion screen | mitochondrial fusion phenotypic screen, WT strain | inhibition, % at 10 µM | hit rate 2.1% among 190,000; in the data active = inhibition above about 58%; tested in S. cerevisiae
# Insulin prom up = MIN6 insulin promoter up-regulation; MIN6 insulin promoter-GFP reporter, high-content imaging; hits give high values; z-score at 5 µM; hit rate 0.3% among 190,000;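 active = z-score above 3 at 5 µM with at least 500 cells counted in the well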
# Hits are given with their value; 0 = inactive; ? = inconclusive; - = not tested or not shown; + = active, no number. Hits are enriched below; roughly 4.2% of the tested compounds scored in any of these assays.
SMILES,Rad51 HR inh,Autophagy mod,SKKanGAS inh,KCC2 mod,WT yeast gro inh,Insulin prom up
CCC(CC)C(=O)N1CC(=O)Nc2ccc(F)cc2C1c1ccc(F)cc1 (centres undefined),-,-,0,-,-,-
CCOc1ccc(/C=C/C(=O)c2cc(Br)ccc(=O)c2O)cc1,0,0,-,30.8,0,0
CCOc1ccc(C(=O)N2CCN=C2SC)cc1OCC,0,+,0,-,0,0
CCCCNc1ncnc2sc3c(c12)CCN(CCC)C3,-,-,0,-,-,-
Cc1c(Cl)cnn1CC(=O)NC1C(=O)N2C(C(=O)O)=C(CSc3nnnn3C)CSC12 (centres undefined),0,0,120,0,0,0
OC1CCN(C(=S)NCCc2ccccc2)CC1,0,0,0,0,0,0
C=CC[C@@H]1C=C(C)C[C@H](C)C[C@H](OC)[C@H]2O[C@@](O)(C(=O)C(=O)N3CCCC[C@H]3C(=O)O[C@H](/C(C)=C/[C@@H]3CC[C@@H](O)[C@H](OC)C3)[C@H](C)[C@@H](O)CC1=O)[C@H](C)C[C@@H]2OC,0,-,0,-,-,-
COc1ccc(C2C(C#N)=C(N)Oc3cc(N)ccc32)cc1 (centres undefined),-,-,0,-,-,-
Cc1ccc(OCCn2c(=S)[nH]c3ccccc32)c(C(C)C)c1,-,-,101,-,-,-
Nc1nc(CN2CCN(c3cccc(Cl)c3)CC2)nc(N2CCCc3ccccc32)n1,0,0,91,-,0,0
Cc1ccc(C(=O)Nc2nc(=O)n(C(=O)CC(C)C)s2)cc1,0,0,0,0,0,0
CC1=C/C(=N\NC(=S)Nc2cccnc2)CC(C)(C)C1,0,0,0,16,0,0
CCC1Sc2ccc(S(=O)(=O)CCC(=O)NCc3ccco3)cc2NC1=O (centres undefined),-,-,0,-,-,-
CC(C)NC(=O)c1sc2nc(-c3cccs3)cc(-c3cccs3)c2c1N,0,+,0,-,0,0
COc1cc(OC)cc(C(=O)N[C@H](C(=O)NCc2ccc(F)cc2)C(C)C)c1,-,-,0,-,-,-
Cc1ccc(C)c2[nH]c(=O)c(CN(CCN3CCCC3)C(=O)Nc3cccc(Cl)c3)cc12,0,+,0,-,0,-
Cc1cc(C)c(C)c(S(=O)(=O)N2CCC(C(=O)NNC(=O)c3ccccc3O)CC2)c1C,-,-,61,-,-,-
Cc1ccc(S(=O)(=O)N2CCN(C(=O)COC(=O)CNC(=O)c3ccc(Cl)cc3Cl)CC2)cc1,-,-,0,-,-,-
N#Cc1cccc(C(=O)OCC(=O)c2ccc3c(c2)NC(=O)CO3)c1,-,-,0,-,-,-
Cc1nnc(SCC(=O)Nc2cc(C(C)(C)C)nn2-c2ccccc2)s1,0,0,0,0,0,0
Cc1nc(N2CCN(Cc3ccc4c(c3)OCO4)CC2)c2oc3ccccc3c2n1,-,-,-,-,0,-
c1csc(C(c2nnnn2C2CCCCC2)N2CCCC3(CCCCC3)C2)c1 (centres undefined),-,0,0,0,62,-
Cc1nnc(SCC2=C(C(=O)O)N3C(=O)C(NC(=O)C(C)n4nc(C(F)(F)F)cc4C)C3SC2)s1 (centres undefined),0,0,103,0,0,0
CCOCCCNC(=O)C(NC(=O)Cc1cccs1)c1ccc(Cl)cc1 (centres undefined),0,0,0,0,0,0
O=C(Nc1nc(-c2ccccn2)cs1)c1ccc(S(=O)(=O)N2CCCCC2)cc1,0,-,84,-,-,?
SMILES,Rad51 HR inh,Autophagy mod,SKKanGAS inh,KCC2 mod,WT yeast gro inh,Insulin prom up
CCCc1nc(SCC(=O)N2CCCCCC2)c2c(=O)n(C)c(=O)n(C)c2n1,-,-,50.1,-,-,-
O=C(Nc1cc(S(=O)(=O)N2CCOCC2)ccc1O)c1ccc(NS(=O)(=O)c2ccc(Cl)s2)cc1,0,0,0,0,0,-
CC(/C=C1\SC(=S)N(NC(=O)c2ccncc2)C1=O)=C\c1ccccc1,0,-,0,0,-,0
Cc1cc([N+](=O)[O-])nn1CC(=O)N1c2ccccc2CC1C (centres undefined),0,0,0,0,0,0
Cc1[nH]c2ccccc2c1/C=N/NC(=O)C1CC1(c1ccccc1)c1ccccc1 (centres undefined),0,0,55,0,84,0
C=CCN1C(=O)/C(=C2/Sc3ccc(OC)cc3N2C)SC1=Nc1cccc(O)c1,0,+,0,0,0,0
CC(C)(C)NC(=O)NC(=O)COC(=O)c1cccc(NS(=O)(=O)c2ccc(F)c(F)c2)c1,0,0,0,0,0,0
CN1CCC(N(C)CC(C)(C)NS(=O)(=O)c2ccccc2)CC1,0,-,0,0,-,0
CCOC(=O)N/N=C(\c1ccccc1)C(O)c1ccccc1 (centres undefined),0,0,0,0,0,0
CN(C)CC/C=C1\c2ccccc2Sc2ccc(Cl)cc21,0,0,0,0,86.8,-
O=C(NNC1=Nc2ccccc2SC1)c1ccc(F)cc1,0,-,69,0,-,0
Cc1cccnc1Nc1nc(-c2ccccn2)cs1,0,0,106,0,0,0

# Compound activity (PubChem BioAssay)
